Test results taken from ChEMBL document CHEMBL1817668, “Synthesis of 6-[¹⁸F]fluoro-PBR28, a novel radiotracer for imaging the TSPO 18 kDa with PET” (Bioorg Med Chem Lett, 2011).
Calls of active or inactive are those of the source. The rule behind the calls is not given here.

Tests used:
[1] = tested on: Striatum; assay: Drug uptake in AMPA lesioned rat striatum after 1-2 mins post injection; type: ADME, tissue-based; conditions: in vivo
[2] = tested on: Striatum; assay: Drug uptake in rat striatum after 1-2 mins post injection; type: ADME, tissue-based; conditions: in vivo
[3] = species: Rattus norvegicus; assay: Displacement of [3H]Flunitrazepam from CBR in rat cerebral cortex at 0.1 uM; type: tissue-based
Summary of the method: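 Competition binding against [3H]flunitrazepam, a reference central benzodiazepine receptor ligand, in a rat cerebral cortex homogenate screen. […]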

[4] = molecular target: T1, Translocator protein (Rattus norvegicus, UniProt P16257); assay: Displacement of [3H]PK11195 from TSPO in rat heart membrane homogenate; type: cell membranes
[5] = molecular target: T1, Translocator protein; assay: Displacement of [3H]PK11195 from TSPO in rat kidney mitochondrial fraction; type: tissue-based
[6] = molecular target: Translocator protein (Homo sapiens, UniProt P30536); assay: Displacement of [3H]PK11195 from TSPO in human HEK293 mitochondrial fraction
[7] = tested on: C6; assay: Induction of pregnenolone synthesis in rat C6 cells at 40 uM after 2 hrs by ELISA relative to control; type: functional
Summary of the method: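 Rat C6 glioma cells were exposed to ligand at 40 μM. Released pregnenolone was measured by competitive ELISA and expressed as % above control. Mean ± SEM of at least three independent experiments.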

[8] = species: Rattus norvegicus; assay: Ex vivo binding affinity to TSPO in AMPA lesioned rat assessed as increase in ipsi to contralateral ratio by auto radiography; type: functional, organism-based
[9] = Octanol-buffer partition coefficient, log D of the compound at pH 7.4 by shake flask method; type: physicochemical
Summary of the method: (§1)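 Shake-flask partition of the [18F]-labelled radioligand. Log D7.4 was measured between n-octanol and buffer pH 7.4, and log P between n-octanol and water.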

[10] = Octanol-water partition coefficient, log P of the compound by shake flask method; type: physicochemical; summary of the method: as §1
[11] = tested on: Brain; assay: Ratio of drug uptake in ipsi to contralateral side of AMPA lesioned rat brain after 60 mins post injection; type: ADME, tissue-based; conditions: in vivo, 1 h
Summary of the method: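 MicroPET imaging of rats with AMPA-induced brain lesions after injection of the fluorine-18-labelled radiotracer. Uptake in the lesioned (ipsilateral) striatal area is compared with the corresponding area of the intact contralateral hemisphere at 60 min post-injection. Time-activity curves are followed for lesioned and non-lesioned striatum over the scan.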

T1 sequence (P16257 whole entry, looked up): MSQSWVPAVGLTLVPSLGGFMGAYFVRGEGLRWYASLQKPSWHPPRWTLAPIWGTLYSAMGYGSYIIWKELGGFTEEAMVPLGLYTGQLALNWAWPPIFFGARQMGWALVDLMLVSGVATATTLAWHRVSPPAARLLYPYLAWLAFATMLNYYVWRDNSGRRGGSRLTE
Chain of Translocator protein (Homo sapiens, UniProt P30536) (P30536 whole entry): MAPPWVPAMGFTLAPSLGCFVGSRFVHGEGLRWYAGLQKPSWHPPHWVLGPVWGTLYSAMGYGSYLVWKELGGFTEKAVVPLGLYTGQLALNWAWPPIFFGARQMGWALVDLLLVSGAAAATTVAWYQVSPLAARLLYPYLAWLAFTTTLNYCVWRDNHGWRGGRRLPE

| SMILES | Drug uptake [1] | Drug uptake [2] | Activity [7] [%] | Activity [8] | other results |
| --- | --- | --- | --- | --- | --- |
| CCC(C)N([11CH3])C(=O)c1cc2ccccc2c(-c2ccccc2Cl)n1 (configuration not stated) | Active | Active | – | – | – |
| COc1ccccc1CN(C(C)=O)c1cnc(F)cc1Oc1ccccc1 | – | – | 16.45 | inactive | Activity [3]: < 10%; Ki [4]: 0.44 nM; Ki [5]: 3.9 nM; Ki [6]: 1.19 nM; Activity ([8]; tested as the 18F-labelled form): Active |
| CCOC(=O)c1ncn2c1CN(C)C(=O)c1cc(F)ccc1-2 | – | – | – | Active | – |
| CCC(C)N(C)C(=O)c1cc2ccccc2c(-c2ccccc2Cl)n1 (configuration not stated) [PK-11195] | – | – | 37 | inactive | – |
| COc1ccccc1CN(C(C)=O)c1cnc([18F])cc1Oc1ccccc1 | Active | Active | – | – | logD [9]: 2.82; logP [10]: 2.77; Ratio [11]: 2.2 |
